The list is not random: actives were taken first. Their share in the collection is about 2%.
SR-BI HDL uptake – mouse SR-BI HDL lipid transfer inhibition. ldlA[mSR-BI] CHO cells, DiI-HDL uptake fluorescence, 3 h. inhibition, % at 12.5 µM. hit rate 0.96% among 320,000. Q61009. AID 488896;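 active = mean replicate inhibition of at least 70% and a set share of replicates each scoring 70 or more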;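 note: 0% = median of neutral control wells and 100% = median of positive control wells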
Target sequence (Q61009 whole entry, looked up): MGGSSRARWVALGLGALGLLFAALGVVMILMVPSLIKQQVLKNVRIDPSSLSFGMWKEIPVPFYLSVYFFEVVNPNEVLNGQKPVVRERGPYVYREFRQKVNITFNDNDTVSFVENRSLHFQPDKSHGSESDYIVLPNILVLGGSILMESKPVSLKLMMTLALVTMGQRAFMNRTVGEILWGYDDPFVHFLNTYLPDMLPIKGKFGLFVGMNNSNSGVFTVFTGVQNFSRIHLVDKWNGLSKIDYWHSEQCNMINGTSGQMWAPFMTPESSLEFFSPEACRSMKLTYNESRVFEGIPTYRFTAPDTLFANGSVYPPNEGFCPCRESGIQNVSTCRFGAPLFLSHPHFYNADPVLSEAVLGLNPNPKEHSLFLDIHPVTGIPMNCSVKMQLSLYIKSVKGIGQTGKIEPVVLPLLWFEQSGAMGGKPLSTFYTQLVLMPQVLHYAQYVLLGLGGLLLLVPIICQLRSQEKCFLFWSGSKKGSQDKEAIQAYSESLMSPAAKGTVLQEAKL
SR-BI uptake up – activators of SR-BI mediated HDL lipid uptake; CHO ldlA[mSR-BI] cells, DiI-HDL uptake fluorescence, 3 h; 100 = double the neutral-control signal; activation, % at 12.5 µM; hit rate 0.096% among 320,000; AID 504775;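 active = mean replicate activation of at least 60% and every replicate at or above 60%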;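 note: 0% = median plate neutral-control signal and 100% = twice that signal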
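System: CHO ldlA[mSR-BI] cells / Medium: HEPES-buffered (25 mM, pH 7.4) F12 plus 0.5% BSA / Probe or stimulus: labelled HDL, 10 µg/mL / Doses: single compound concentration, delivered by pin transfer / Schedule: 3 h, 37 °C / Measured by: DiI fluorescence, bottom read / Measure: cell-associated DiI fluorescence as measure of HDL uptake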
ARNT-TACC3 inh – ARNT/TACC3 interaction disruption | Q9Y6A5 | AlphaScreen His-ARNT PAS-B/GST-TACC3 binding, luminescence; TACC3 fragment carries E629A point mutation | inhibition, % at 9.99 µM | hit rate 0.66% among 390,000 | AID 623870;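 active = mean inhibition of replicates at least 50% and at least half of replicates each reaching 50%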;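 note: 0% = complete ARNT plus TACC3 wells and 100% = ARNT alone without TACC3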
XiGFP reactiv – activators of X-chromosome reactivation in mouse fibroblasts. XiGFP mouse fibroblasts, % GFP-positive cells imaging, 3 d; cells co-treated with 5-aza-dC sensitizer; scaled so ellipticine positive control = 100%. activation, % at 7.58 µM. hit rate 0.055% among 360,000. AID 743238;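 active = mean normalized replicate activation at least 10% and every replicate at or above 10%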;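 note: 0% = median of on-plate neutral control wells and 100% = ellipticine 6 µM median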
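System: 68-5-11 XiGFP fibroblast line | Buffer or medium: DMEM containing 5-aza-dC | Compound: Single point | Times: Compounds 3 days, fix/stain 15 min at room temperature | Benchmarks: Positive control ellipticine, 6 µM final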
NSD2 HMT inh – blocks human histone methyltransferase NSD2; O96028; NSD2 peptide methylation, AlphaScreen, 120 min; inhibition, % at 12.5 µM; hit rate 0.54% among 310,000; AID 743445; in the data active = inhibition above about 50%
sPLA2-III inh – Blocks human group III sPLA2 activity; hit rate 0.56% among 370,000; inhibition, % at 12.2 µM; QFRET BODIPY PC-A2 liposome hydrolysis, fluorescence; AID 743126;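 active = inhibition above mean plus 3 SD of compounds lying within the high and low control bounds, cut at about 19% in these data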;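 note: 0% = median of test compound wells and 100% = no enzyme DMSO wells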
* marks the source's active call; other numbers are inactive results; . = no result given.

SMILES | SR-BI HDL uptake | SR-BI uptake up | ARNT-TACC3 inh | XiGFP reactiv | NSD2 HMT inh | sPLA2-III inh
O=C(C[C@H]1C[C@@H]2c3cc(NS(=O)(=O)c4ccccc4)ccc3O[C@@H]2[C@@H](CO)O1)NCC1CC1 | . | . | -2 | 0 | . | .
N#C/C(=C/c1ccc(N2CCCCC2)o1)C(=O)Nc1ccc2ccccc2c1 | 23 | -23 | . | 109* | 1 | -96
COc1cccc(-c2nn(C)c3sc(C(=O)Nc4ccc5c(c4)OCCO5)cc23)c1 | 86* | -86 | 4 | . | . | .
O=c1oc2ccccc2c(Nc2cc3ccccc3cc2O)c1[N+](=O)[O-] | 30 | -30 | 18 | 0 | 39 | -6
Cc1ncc(CO)c(/C=N/N=C/c2ccccc2O)c1O | 29 | -29 | -5 | . | 0 | -1
N#C/C(=C/c1ccc(-c2ccc([N+](=O)[O-])cc2)o1)C(=O)Nc1nc(-c2cccs2)cs1 | 88* | -88 | 20 | 0 | 3 | -8
Cc1ccc(OCC(=O)Nc2nc(-c3ccccn3)cs2)c(C)c1 | 3 | -3 | 11 | 0 | 1 | 8
COc1ccc(NC(=O)c2cc3ccccc3cc2OC)cc1OC | 70* | -70 | 3 | 0 | -3 | 4
COC(=O)C1=C(C)N(Cc2ccc(C(F)(F)F)cc2)C(=NCc2ccccc2)NC1c1ccc(Cl)cc1 (centres undefined) | . | . | . | 0 | . | 2
COc1cc(/C=C/c2ccc3cccc(O)c3n2)cc(Br)c1OC | 82* | -82 | -6 | 1 | -1 | 3
COc1ccc(NC(=O)C2CCN(C(=O)C3CC(=O)N(c4ccc(C)cc4)C3)CC2)c(OC)c1 (centres undefined) | 79* | -79 | -1 | 0 | -3 | -2
O=C1NNC(c2ccccc2)=N/C1=C\c1ccccc1Cl | 16 | -16 | -101 | 0 | 93* | -17
COc1ccc(C2CC(c3cccc(Cl)c3)=NN2c2ccc(S(N)(=O)=O)cc2)cc1 (centres undefined) | 77* | -77 | -25 | 0 | . | -16
Cc1c(C(=O)c2ccc(Cl)c(Cl)c2)cnc2cc3c(cc12)OCO3 | -69 | 69* | -6 | . | 3 | 4
Cc1c(-c2ccccc2)sc(Br)c1C(=O)N1CCOCC1 | 7 | -7 | -9 | . | -2 | 3
Cc1ccccc1NC(=O)c1sc2nc3c(c(-c4ccco4)c2c1N)CCCC3 | 79* | -79 | . | . | -1 | 7
CCN1CCSc2ccc(C(=O)Nc3ccc(NC(C)=O)cc3)cc21 | 80* | -80 | 9 | 0 | 2 | 6
CCCN=C(C)C1=C(O)c2ccccc2C1=O | 13 | -13 | . | 0 | 15 | 7
Cc1ccccc1C(=O)Nc1ccc2c(c1)C(=O)NC2=O | -2 | 2 | -6 | 0 | . | -5
O=C(Nc1ccc(Cl)cc1)c1cc(Br)ccc1OCC(=O)N1CCOCC1 | 82* | -82 | 5 | 0 | -2 | 2
O=C(Cc1cccs1)NCCc1ccc(F)cc1 | -2 | 2 | 1 | 0 | 1 | 6
Nc1cc2nn(-c3ccccc3)nc2cc1Cl | -14 | 14 | 29 | 0 | 52* | -25
CO[C@@H]1CN(C)C(=O)c2ccc(NS(C)(=O)=O)cc2OC[C@H](C)N(C(=O)C2CCOCC2)C[C@H]1C | . | . | -16 | 0 | . | .
COc1ccc(N(C)C(=O)Nc2ccc3nsnc3c2)cc1 | -11 | 11 | -23 | 0 | -1 | 0
Cc1cccc(/C=C/c2onc(C)c2S(=O)(=O)N2CCC(C(=O)NC(C)C)CC2)c1 | 32 | -32 | 3 | 0 | . | 3
SMILES | SR-BI HDL uptake | SR-BI uptake up | ARNT-TACC3 inh | XiGFP reactiv | NSD2 HMT inh | sPLA2-III inh
O=C(N/N=C/c1cc([N+](=O)[O-])ccc1O)C(O)(c1ccccc1)c1ccccc1 | 46 | -46 | 49* | 0 | 1 | -6
Cc1ccc(-c2nc3ncccc3o2)cc1NC(=S)NC(=O)c1ccco1 | 43 | -43 | . | 0 | 1 | 4
O=[N+]([O-])c1ccccc1/C=C/C=N/Nc1ccc(S(=O)(=O)Nc2ccc(Cl)cc2)cc1[N+](=O)[O-] | 100* | -100 | -1 | 0 | -3 | -3
COc1ccc(OC)c(Nc2cc3ccccc3c(=O)[nH]2)c1 | 3 | -3 | 38* | 0 | . | 6
O=c1[nH]c(-c2ccccc2)cnc1-c1ccccc1 | . | . | . | 0 | . | 2
CCOC(=O)C1=C(COC(=O)/C=C/c2ccc(OCC)c(OC)c2)NC(=O)NC1C (centres undefined) | 83* | -83 | 2 | 0 | -2 | -6
CCC(=O)N1CCC2(CC1)CN(C(=O)CN1CCOCC1)[C@@H](CO)c1c2c2ccc(OC)cc2n1C | . | . | . | 0 | . | .
Cc1cc(C)c(S(=O)(=O)/N=C2/C=C(SCC(=O)O)C(=O)c3ccccc32)cc1C | 13 | -13 | 74* | . | . | .
O=C(c1cc2ccccc2o1)N1CCCCCC1 | -21 | 21 | 0 | . | 8 | 3
Cc1ccc(/C=C/c2nc3ccccc3s2)s1 | 101* | -101 | 0 | . | -3 | 4
COc1ccc(C(=O)N/C(=C/c2cccs2)C(=O)NN)cc1OC | 75* | -75 | 0 | 0 | 0 | 0
Cc1cc(C)cc(NC(=O)CCn2c(=O)c3cccn3c3ccccc32)c1 | 81* | -81 | -6 | 0 | 2 | -9
COc1cc(Cl)c(C)cc1NC(=O)CN1C(=O)C2CCCCC2C1=O (centres undefined) | -12 | 12 | -1 | 0 | -1 | 2
CCOC(=O)C1=C(C)N(C[C@@H]2CC[C@@H](Cc3ccc(-c4ccccc4)cc3)O2)C(=O)NC1C1CC1 (some centres undefined) | 10 | -10 | -4 | 0 | . | -1
COc1ccc(-c2[nH]c(-c3cc(OC)c4c(c3)OCO4)nc2-c2ccccc2)cc1 | 88* | -88 | -1 | 0 | 7 | 14
CCCN(CC(=O)Nc1ccccc1C)C(=O)C1CC(=O)N(c2ccc(CC)cc2)C1 (centres undefined) | 41 | -41 | -2 | 1 | -1 | -7
CCN(CC)S(=O)(=O)c1ccc(Cl)nc1 | 4 | -4 | -5 | 1 | -2 | 5
COc1ccc(NC(=O)N[C@@H]2CC[C@@H](CCn3cc(-c4ccccc4)nn3)O[C@@H]2CO)cc1 | . | . | 5 | -1 | . | .
CN=c1scc(-c2ccccc2F)n1/N=C(\C)c1cccnc1 | 33 | -33 | 40* | 0 | 28 | 9

Bioassay records as filed in PubChem BioAssay.
